Consider five compounds from ChEMBL document CHEMBL1126015, “Heteroatom analogues of bemoradan: chemistry and cardiotonic activity of 1,4-benzothiazinylpyridazinones” (J Med Chem, 1992).

The species named for assay [1] is Canis familiaris. The assay is described as follows: 50% increase in cardiac force in dog by id dose. The assay is classed as functional. The note with it: Canis lupus familiaris, Heart. The method, boiled down: (§1)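 Anesthetized dogs; the value is the dose, given iv or intraduodenally, that raises cardiac force by 50%.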
The test system of assay [2] is Canis familiaris. Nature of the assay: 50% increase in cardiac force in dog by intravenous dose. Format: functional. The settings on record: Canis lupus familiaris, Heart. In short, it runs like this: as §1
Assay [3] has as its system Canis familiaris. The assay is described as follows: Increase in cardiac force in dog at 75 ug/kg intravenous dose. Format: functional, Canis lupus familiaris.

The structures appear in SMILES notation.

Take `CC1CC(=O)NN=C1c1ccc2c(c1)OCC(=O)N2` (stereo unspecified) [BEMORADAN]: the median effective dose (ED50) (as a rule, the midpoint of the dose-response relation) turned out to be 0.01 mg/kg in assay [1] and 5.4 µg/kg in assay [2].

Consider `CN1C(=O)CS(=O)(=O)c2cc(C3=NNC(=O)CC3)ccc21`, for which the Change in assay [3] is 20%.

Regarding `O=C1CCC(c2ccc3c(c2)SCC(=O)N3)=NN1`, the Change in assay [3] is recorded as 62%.

`CN1C(=O)C[S+]([O-])c2cc(C3=NNC(=O)CC3)ccc21` (stereo unspecified): in assay [3], the Change is -3%.

On to `CN1C(=O)CSc2cc(C3=NNC(=O)CC3)ccc21`, for which the Change in assay [3] amounted to 38%.
